Measured values pooled from the literature.
Compare with care: the assays were run in different laboratories.
PADI1: Protein-arginine deiminase type-1 (PADI1, Homo sapiens, UniProt Q9ULC6)
PMV: Plasmepsin V (PMV, Plasmodium falciparum, UniProt Q8I6Z5)

SMILES | target | assay | setting | quantity | value
CCN(CC)CCCC[C@H](NC(=O)[C@H](CC(C)C)NC(=O)[C@H](C)NC(=O)[C@H](Cc1ccccc1)NC(=O)c1ccc(C(C)(C)C)cc1)C(=O)N[C@@H](CO)C(=O)OC | ATPase family AAA domain-containing protein 2, bromodomain (ATAD2, Homo sapiens, UniProt Q6PL18) | thermal stability, DSF | 25 µM | ΔTm | -0.62 °C
CCOC(=O)[C@H](CCCN=C(N)N)NC(=O)c1ccccc1 | PADI1 | enzyme activity, substrate | – | Km | 190 µM
C#Cc1n[nH]c2c(-c3cn(C(C)c4ccccn4)c(=O)[nH]c3=O)cc(F)cc12 (stereo not shown) | Dual specificity tyrosine-phosphorylation-regulated kinase 2 (DYRK2, Homo sapiens, UniProt Q92630) | enzyme activity, inhibitor | 1 µM | inhibition | -7.1%
COc1ncccc1-c1cnn2ccc(N3CCN(C(=O)OC(C)C)CC3)nc12 | Serine/threonine-protein kinase 32B (STK32B, Homo sapiens, UniProt Q9NY57) | binding, competition with immobilised ligand | 1 µM | remaining binding | 98%
Cc1ccccc1CNC(=O)[C@H]1N(C(=O)[C@@H](O)[C@H](Cc2ccccc2)NC(=O)c2cccc(O)c2C)CSC1(C)C | PMV | enzyme activity, inhibitor, fluorescence | 10 µM | activity vs control | 73%
Nc1ncc(-c2nc(N3CCOCC3)nc(N3CCOCC3)n2)c(C(F)F)n1 | Phosphatidylinositol 4,5-bisphosphate 3-kinase catalytic subunit alpha isoform (PIK3CA, Homo sapiens, UniProt P42336, H1047L) | binding, competition with immobilised ligand | 10 µM | remaining binding | 0%
Cc1cccc(C)c1OCC(=O)N[C@@H](Cc1ccccc1)[C@H](O)C(=O)N1CSC(C)(C)[C@H]1C(=O)N[C@H]1c2ccccc2C[C@H]1O | PMV | enzyme activity, inhibitor, fluorescence | 10 µM | activity vs control | 77%
COC(=O)[C@H](CCCNC(=N)N)NC(=O)c1ccccc1 | PADI1 | enzyme activity, substrate | – | Km | 370 µM
CC(C)C[C@H](CC(=O)NO)C(=O)N[C@H](C(=O)N[C@@H](C)C(=O)NCCN)C(C)(C)C | Disintegrin and metalloproteinase domain-containing protein 17 (ADAM17, Homo sapiens, UniProt P78536) | enzyme activity, inhibitor | 1 µM | inhibition | 13%
Cc1nn(C)cc1-c1nc2c(N3CCN(Cc4ccc(Cl)cc4)CC3)c(Cl)cnc2[nH]1 | Activin receptor type-1-like (ACVRL1, Homo sapiens, UniProt P37023) | binding, competition with immobilised ligand | 1 µM | remaining binding | 100%
